Holding throughout (settings): read-out: IZ
The subject of assay [1] is Escherichia coli. The assay can be described thus: Antibacterial activity against Escherichia coli UPCC 1195 replicate 1 assessed as clearing zone at 30 ug after 24 to 48 hrs. Type of assay: functional. The method in brief: (§1)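 Agar well diffusion. 0.1 mL of bacterial suspension in 0.1% peptone water is spread on prepoured nutrient agar and overlaid with melted NA cooled to 45 °C. Three equidistant 10 mm wells each receive 200 µL of sample in 95% EtOH. Plates are incubated at room temperature and read at 24–48 h. Clearing-zone diameters are measured in mm and averaged.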

The test system of assay [2] is Escherichia coli. The assay can be described thus: Antibacterial activity against Escherichia coli UPCC 1195 replicate 2 assessed as clearing zone at 30 ug after 24 to 48 hrs. The assay is classed as functional. Summed up: as §1
Assay [3] has as its system Escherichia coli. The assay can be described thus: Antibacterial activity against Escherichia coli UPCC 1195 replicate 3 assessed as clearing zone at 30 ug after 24 to 48 hrs. Type of assay: functional. Summed up: as §1
In assay [4] the test system is Pseudomonas aeruginosa. The assay can be described thus: Antibacterial activity against Pseudomonas aeruginosa UPCC 1244 replicate 1 assessed as clearing zone at 30 ug after 24 to 48 hrs. The assay is classed as functional. Summed up:
as §1

For assay [5], the system named is Pseudomonas aeruginosa. The assay can be described thus: Antibacterial activity against Pseudomonas aeruginosa UPCC 1244 replicate 2 assessed as clearing zone at 30 ug after 24 to 48 hrs. Type of assay: functional. The method in brief: as §1
In assay [6] the test system is Pseudomonas aeruginosa. The assay can be described thus: Antibacterial activity against Pseudomonas aeruginosa UPCC 1244 replicate 3 assessed as clearing zone at 30 ug after 24 to 48 hrs. Type of assay: functional. The method in brief: as §1
Assay [7] deals with Candida albicans. The assay can be described thus: Antifungal activity against Candida albicans UPCC 2168 replicate 1 assessed as clearing zone at 30 ug after 24 to 48 hrs. The assay is classed as functional. The method in brief: (§2)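 Yeast is suspended in 0.1% peptone water, and 0.1 mL is spread on glucose yeast peptone agar with a GYP overlay at 45 °C. Three 10 mm wells per plate each get 200 µL of sample in 95% EtOH. Plates are incubated at room temperature and observed after 24–48 h. The mean clearing-zone diameter is recorded in mm.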

The test system of assay [8] is Candida albicans. The assay can be described thus: Antifungal activity against Candida albicans UPCC 2168 replicate 2 assessed as clearing zone at 30 ug after 24 to 48 hrs. Type of assay: functional. Summed up:
as §2

Assay [9] has as its system Candida albicans. The assay can be described thus: Antifungal activity against Candida albicans UPCC 2168 replicate 3 assessed as clearing zone at 30 ug after 24 to 48 hrs. Type of assay: functional. The method in brief:
as §2

Assay [10] has as its system Trichophyton mentagrophytes. The assay can be described thus: Antifungal activity against Trichophyton mentagrophytes UPCC 4193 replicate 1 assessed as clearing zone at 30 ug after 3 to 5 days.
For assay [11], the system named is Trichophyton mentagrophytes. The assay can be described thus: Antifungal activity against Trichophyton mentagrophytes UPCC 4193 replicate 2 assessed as clearing zone at 30 ug after 3 to 5 days.
The subject of assay [12] is Trichophyton mentagrophytes. The assay can be described thus: Antifungal activity against Trichophyton mentagrophytes UPCC 4193 replicate 3 assessed as clearing zone at 30 ug after 3 to 5 days.
In a further assay the test system is Staphylococcus aureus. The assay can be described thus: Antibacterial activity against Staphylococcus aureus UPCC 1143 replicate 1 assessed as clearing zone at 30 ug after 24 to 48 hrs. The assay is classed as functional. The method in brief: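 Agar well diffusion. Microbe suspended in 0.1% peptone water; 0.1 mL spread on prepoured nutrient agar, overlaid with melted medium cooled to 45 °C. Three 10 mm wells per plate, 200 µL sample in 95% EtOH per well. Incubated at room temperature and read at 24–48 h. Clearing-zone diameter measured in mm.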

Another assay relates to Bacillus subtilis. The assay can be described thus: Antibacterial activity against Bacillus subtilis UPCC 1149 replicate 1 assessed as clearing zone at 30 ug after 24 to 48 hrs. Type of assay: functional. Summed up: as §1

Turning to `CC[C@@H]1O[C@H]1/C=C1/C(=O)C=C[C@@]1(O)CCCC[C@@H]1CCC(=O)O1`, the zone of inhibition at 30 µg/disc in the assay on Escherichia coli [1], in the assay with Escherichia coli [2], with Escherichia coli [3], with Pseudomonas aeruginosa [4], in the assay on Pseudomonas aeruginosa [5] and with Pseudomonas aeruginosa [6] was 12 mm throughout. In addition, the zone of inhibition at 30 µg/disc in the assay on Candida albicans [7] was found to be 13 mm; in the assay with Candida albicans [8], 13 mm; with Candida albicans [9] it was 13 mm; in [10], 12 mm; in [11], 12 mm; in assay [12], 12 mm.

Regarding `O=C(N[C@H](CO)[C@H](O)c1ccc([N+](=O)[O-])cc1)C(Cl)Cl` [CHLORAMPHENICOL], the zone of inhibition at 30 µg/disc amounted to 23 mm with Escherichia coli [1], 14 mm in the assay on Pseudomonas aeruginosa [4], 25 mm in the assay on Staphylococcus aureus and 20 mm with Bacillus subtilis.

As to `C/C=C/C(=O)C[C@H]1C(=O)C=C[C@@]1(O)CCCC[C@@H]1CCC(=O)O1`, the zone of inhibition at 30 µg/disc with Escherichia coli [1], in the assay with Escherichia coli [2], in the assay on Escherichia coli [3], in the assay with Pseudomonas aeruginosa [4], in the assay with Pseudomonas aeruginosa [5] and in the assay with Pseudomonas aeruginosa [6] was 12 mm throughout. Besides, the zone of inhibition at 30 µg/disc (in the assay on Candida albicans [7]; with Candida albicans [8]; in the assay with Candida albicans [9]; in [10]; in assay [11]; in [12]) was 13 mm in each case.

The values above are taken from ChEMBL document CHEMBL1149834, “Chromomoric acid derivatives from Tectona philippinensis” (2008).
